Experimental findings from ChEMBL document CHEMBL4433227, “Enhancing the ligand efficiency of anti-HIV compounds targeting frameshift-stimulating RNA” (Bioorg Med Chem, 2019) are described below.

The source made the active and inactive calls. No cut-off for these calls is given here.

The nature of series [1]: (§1) Competitive binding affinity to HIV-1 FSS RNA assessed as dissociation constant in presence of bulk yeast tRNA by SPR assay. More on the design: species or system Human immunodeficiency virus 1. A general note: Surface plasmon resonance follows binding to a sensor surface in real time, without labels.
Series [2] has as its system Human immunodeficiency virus 1. In words: Binding affinity to HIV-1 FSS RNA assessed as association rate constant by SPR assay. In a few lines: (§2)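 Compounds injected in HBS at 80 μL/min for 1 min, at least two injections per concentration. Each curve fit to a 1:1 Langmuir model, using the two lowest fittable concentrations. Kinetic constants averaged.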
Series [3] concerns Human immunodeficiency virus 1. Briefly: Binding affinity to HIV-1 FSS RNA assessed as dissociation rate constant by SPR assay. In a few lines: as §2
Series [4] is described as follows: Binding affinity to HIV-1 FSS RNA assessed as dissociation constant by SPR assay. Set-up: species or system Human immunodeficiency virus 1. In a few lines:
as §2

The test system of series [5] is Human immunodeficiency virus 1. In words: Antiviral activity against HIV1 3B infected in human MT2 cells assessed as reduction in p24 Gag protein production at 25 uM on day 6 post infection by ELISA relative to control. The class given is functional. More on the design: scale not given: the % may be the effect or the level left.
Series [6] in a line: Cytotoxicity against human HEK293FT cells assessed as reduction in viability at < 40 uM after 24 hrs by WST1 assay. The format is cell-based. In a few lines:
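HEK293FT cells, 2.5×10^4/well in triplicate, grown in DMEM with 10% FBS and 1% pen-strep at 37 °C. After 4 h adherence, compound dilutions added for 24 h. WST-1 then added for 1 h and the signal read on a plate reader. Mitochondrial activity taken as the metabolic read-out.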

In series [7] the test system is Human immunodeficiency virus. Briefly: Binding affinity to HIV frameshift-stimulating RNA assessed as upregulation of HIV p160 Gag-pol protein expression by Western blot analysis. Background: In western blotting, separated proteins are transferred to a membrane and probed.
Series [8] has as its system Human immunodeficiency virus. In words: Antiviral activity against pseudotyped HIV assessed as reduction in viral production. The format is functional, organism-based.
Series [9] concerns Human immunodeficiency virus. Briefly: Antiviral activity against pseudotyped HIV assessed as reduction in viral infectivity. The class given is functional, organism-based.
Series [10] has as its system Human immunodeficiency virus 1. Briefly: Antiviral activity against HIV1 3B infected in human MT2 cells assessed as reduction in p24 Gag protein production on day 6 post infection by ELISA. Particulars: Human immunodeficiency virus 1, 3B, MT2, 144 h. The format is functional, organism-based.
Series [11] has as its system Human immunodeficiency virus 1. Briefly: Antiviral activity against patient derived multidrug resistant HIV1 AD.MDR01. The format is functional, organism-based.
In series [12] the test system is Human immunodeficiency virus 1. In words: Antiviral activity against HIV1 3B. The format is functional, organism-based.
In series [13] the test system is Human immunodeficiency virus 1. Described as §1.
Series [14] deals with Human immunodeficiency virus 1. In words: Binding affinity to HIV-1 FSS RNA at 2 uM dialyzed up to 36 hrs by HPLC analysis. In short, it runs like this: (§3)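 RNAs refolded at 2.5 μM in PBS with 1 mM EDTA (25 °C, 90 °C, then 27 °C). Tubes (3500 MWCO) held 200 μL of RNA, in duplicate, with an RNA-free control tube. Dialysis against 2.0 μM compound in PBS for 36 h. Compound concentration inside the tubes measured by HPLC.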

For series [15], the species on record is Homo sapiens. In words: Binding affinity to human IRF5 RNA at 2 uM dialyzed up to 36 hrs by HPLC analysis. In a few lines:
as §3

Series [16] is filed under the species Homo sapiens. In words: Binding affinity to human BDNF RNA at 2 uM dialyzed up to 36 hrs by HPLC analysis. In short, it runs like this: as §3

On to `CCc1nc2ccccc2cc1C(=O)N(C)[C@@H](CCn1cc(C[C@@H](C(=O)N2C[C@H](O)C[C@H]2C(=O)N(C)[C@@H](Cc2ccccc2)C(=O)NCCCN)N(C)C(=O)c2cc3ccccc3nc2CC)nn1)C(=O)N1C[C@H](O)C[C@H]1C(=O)N(C)[C@@H](Cc1ccccc1)C(=O)NCCCN`, for which the Kd (usually the concentration at which binding is half-saturated) worked out at 441 nM in [1] and 583 nM in [4]. In addition, in series [2], the Ka is 1.49 ×10⁴ /M.s. The Kdiss in series [3] stood at 6.8 ×10⁻³ /s. Also, the Activity in series [5] came to 63%.

As for `CCc1nc2ccccc2cc1C(=O)N(C)[C@@H](CCn1cc(C[C@@H](C(=O)N2CCC[C@H]2C(=O)N(C)[C@@H](Cc2ccccc2)C(=O)NCCCN)N(C)C(=O)c2cc3ccccc3nc2CC)nn1)C(=O)N1CCC[C@H]1C(=O)N(C)[C@@H](Cc1ccccc1)C(=O)NCCCN`, the Kd in [1] came out at 132 nM; in series [4], 497 nM. In addition, in series [2], the Ka is 6.49 ×10⁴ /M.s. Besides, the Kdiss in series [3] is 2.37 ×10⁻² /s. The Activity result was “Toxic” in series [6] and 63% in series [5].

For the compound `CCc1nc2cc3ccccc3cc2cc1C(=O)N[C@@H](C/C=C\C[C@H](NC(=O)c1cc2cc3ccccc3cc2nc1CC)C(=O)N1CCC[C@H]1C(=O)N[C@@H](Cc1ccccc1)C(=O)NCCCN)C(=O)N1CCC[C@H]1C(=O)N[C@@H](Cc1ccccc1)C(=O)NCCCN`, the Activity entry in series [7] was “Dose-dependent effect”. The Kd in [4] turned out to be 102 nM. The outcome in [8] and in series [9] was Active.

As for `CCc1nc2cc3ccccc3cc2cc1C(=O)N(C)[C@@H](CCn1cc(C[C@@H](C(=O)N2CCC[C@H]2C(=O)N(C)[C@@H](Cc2ccccc2)C(=O)NCCCN)N(C)C(=O)c2cc3cc4ccccc4cc3nc2CC)nn1)C(=O)N1CCC[C@H]1C(=O)N(C)[C@@H](Cc1ccccc1)C(=O)NCCCN`, the Activity result in series [7] is “Dose-dependent effect”. Further, the values for the Kd in [1] and in series [4] were 130 nM and 16 nM, respectively. Also, the Ka in [2] was 1.9 ×10⁵ /M.s. Also, the Kdiss in series [3] is 3 ×10⁻³ /s. In addition, the IC50 – broadly, the concentration needed to halve the response being measured – in [10] is 4860 nM. For the same compound, the result in series [11], in series [8], in series [9] and in [12] was Active.

In the case of `NC[C@@H]1O[C@H](O[C@H]2[C@@H](O)[C@H](O[C@@H]3[C@@H](O)[C@H](N)C[C@H](N)[C@H]3O[C@H]3O[C@H](CN)[C@@H](O)[C@H](O)[C@H]3N)O[C@@H]2CO)[C@H](N)[C@@H](O)[C@@H]1O` [FRAMYCETIN], the outcome in series [13] was inactive. Also, the Kd in [4] is 779000 nM.

Turning to `CN(C(=O)c1cnc2ccccc2c1)[C@@H](CCn1cc(C[C@@H](C(=O)N2C[C@H](O)C[C@H]2C(=O)N(C)[C@@H](Cc2ccccc2)C(=O)NCCCN)N(C)C(=O)c2cnc3ccccc3c2)nn1)C(=O)N1C[C@H](O)C[C@H]1C(=O)N(C)[C@@H](Cc1ccccc1)C(=O)NCCCN`, the Kd in series [1] was 183 nM; in [4], 110 nM. Besides, the Ka in series [2] is 6.74 ×10⁴ /M.s. In addition, the Kdiss in series [3] was 5.42 ×10⁻³ /s. Also, the Activity in series [5] was 63%.

`CN(C(=O)c1cnc2ccccc2c1)[C@@H](CCn1cc(C[C@@H](C(=O)N2CCC[C@H]2C(=O)N(C)[C@@H](Cc2ccccc2)C(=O)NCCCN)N(C)C(=O)c2cnc3ccccc3c2)nn1)C(=O)N1CCC[C@H]1C(=O)N(C)[C@@H](Cc1ccccc1)C(=O)NCCCN`: the result (in series [14]; in the series filed under Homo sapiens [15]; in the series filed under Homo sapiens [16]) was Active. Also, the Kd in series [1] is 124 nM; in series [4], 62.2 nM. Also, the Ka in [2] is 5.66 ×10⁴ /M.s. Moreover, in series [3], the Kdiss was 2.26 ×10⁻³ /s. Also, the Activity in series [5] came out at 63%.

Consider `CCc1nc2ccccc2cc1C(=O)N(C)[C@@H](CCn1cc(C[C@@H](C(=O)N2CCC[C@H]2C(=O)N(C)[C@@H](Cc2ccccc2)C(N)=O)N(C)C(=O)c2cc3ccccc3nc2CC)nn1)C(=O)N1CCC[C@H]1C(=O)N(C)[C@@H](Cc1ccccc1)C(N)=O`, for which the Kd in [1] stood at 16800 nM; in series [4], 19300 nM. In addition, in series [2], the Ka turned out to be 1.69 ×10³ /M.s. Moreover, in series [3], the Kdiss was 2.07 ×10⁻² /s.

For `CN(C(=O)c1cnc2ccccc2c1)[C@@H](CCn1cc(C[C@@H](C(=O)N2C[C@H](O)C[C@H]2C(=O)N(C)[C@@H](Cc2ccccc2)C(N)=O)N(C)C(=O)c2cnc3ccccc3c2)nn1)C(=O)N1C[C@H](O)C[C@H]1C(=O)N(C)[C@@H](Cc1ccccc1)C(N)=O`, the Ka in series [2] was 4.09 ×10³ /M.s. Besides, the Kdiss in series [3] was 5.41 ×10⁻³ /s. Further, in series [4], the Kd is 1470 nM.
